Source: PubChem BioAssay (Johns Hopkins Ion Channel Center)
TRPC6 inhibitor: blocks the mouse TRPC6 cation channel; HEK293-TRPC6, membrane potential dye, ACh-evoked depolarization; hits give low values; B-score at 10 µM; 1.1% of 310,000 active; AID 2553;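 active = B-score under library mean minus 3 SD, initial fluorescence not abnormally high, positive integrated signal ratio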;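 note: B-score derived from integrated fluorescence ratio over the kinetic read; more negative B-score means stronger inhibition of depolarization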
TRPC4 potent: TRPC4 (mouse) allosteric potentiation. HEK293 TRPC4beta/mu-opioid, DAMGO EC20, Fluo-4 Ca2+ flux; hits give high values. B-score at 10 µM. AID 2227. 0.42% of 310,000 active. Q9QUQ5;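 active = B-score of calcium response area above 5 SD of library B-scores, with initial fluorescence ratio within 5 SD of library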;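 note: B-score of integrated fluorescence ratio over time as area under calcium response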
TRPC4 inh: TRPC4 (mouse) channel inhibition | 0.39% of 300,000 active | B-score at 10 µM | Q9QUQ5 | HEK293 TRPC4beta/mu-opioid, DAMGO-evoked Fluo4 calcium flux; hits give low values;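 active = B-score over 3 SD under the library average, no early fluorescence shift, positive overall ratio signal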
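Assay system: TRPC4beta/mu-opioid receptor HEK293 cell line; compound dosing: single concentration per test compound; detection: Fluo4 Ca2+ flux fluorescence; evaluation: per-well B score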
TRPC4 agonist: opens the mouse TRPC4 cation channel; Q9QUQ5; HEK293 TRPC4beta/mu-opioid, Fluo4 calcium fluorescence; hits give high values; B-score at 10 µM; 0.49% of 310,000 active; AID 2237;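 active = B-score above 5 SD of library B-scores, and initial fluorescence ratio not above library mean plus 5 SD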;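 note: positive B-score marks a calcium rise read as TRPC4 activation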
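System: HEK293 cells stably co-expressing mouse TRPC4beta and mu-opioid receptor; Schedule: Fluo4 dye loading 45 min at room temperature, 110 s recording; Detection: Fluo4 fluorescence, kinetic; Evaluation: B-scored integrated calcium fluorescence ratio; Controls: buffer (low) and maximal DAMGO (high).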
TRPC6 act: mouse TRPC6 channel activation; B-score at 10 µM; HEK293-TRPC6 membrane potential dye fluorescence; hits give high values; Q61143; AID 2550; 0.13% of 310,000 active;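 active = B-score of the integrated fluorescence ratio above library mean plus 3 SD, and starting fluorescence ratio within library mean plus 5 SD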;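 note: higher score means more depolarization so channel activation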
The depositor's hits bear a star; i = inactive. The list is not random: actives were taken first. Their share in the collection is about 2.3%.

SMILES	TRPC6 inhibitor	TRPC4 potent	TRPC4 inh	TRPC4 agonist	TRPC6 act
O=C(Cc1cccs1)Nc1nc(-c2ccc(F)cc2F)cs1	i	85*	i	i	i
COc1ccc(Sc2nc(-c3ccccc3)ncc2C(=O)O)cc1	i	i	-7*	i	i
CCOc1ccccc1NC(=O)NNC(=O)COc1cccc(C)c1C	i	i	i	i	i
CCc1nc(SCC(=O)Nc2cc(OC)ccc2OC)c2c(C)c(C)sc2n1	i	i	i	i	i
O=C(Nc1ncc([N+](=O)[O-])s1)c1cccc([N+](=O)[O-])c1	i	i	i	i	i
Cc1ccccc1Cn1ccc(NC(=O)c2cnn3cccnc23)n1	i	i	i	i	i
CCOC(=O)c1c(CN2CCN(C)CC2)n(-c2ccccc2)c2cc(Br)c(O)cc12	i	i	i	i	i
COCC(C)NC(C(=O)Nc1ccc(Cl)c([N+](=O)[O-])c1)c1ccccc1 (stereo unspecified)	i	i	-7*	i	i
CCn1c(=O)c(CCC(=O)N2CCN(c3ccccn3)CC2)c(C)c2c(C)nn(-c3ccccc3)c21	i	i	i	i	i
Fc1ccc(CN2CCC(Cc3ccccc3)CC2)cc1F	i	i	-6*	i	i
Cc1ccc(CN2CCN(c3cccc4[nH]ccc34)CC2)cc1	i	i	i	i	i
O=Cc1cc(N=Nc2ccccc2Cl)ccc1O	i	i	-7*	i	i
CC(C)(CNC(=O)c1ccc(-c2cccc(C(F)(F)F)c2)o1)N1CCOCC1	i	i	i	i	i
Cc1onc(-c2c(F)cccc2Cl)c1C(=O)N1CCN(c2ncc(Br)cn2)CC1	i	i	i	86*	i
O=C(O)C(C(O)c1ccc([N+](=O)[O-])cc1)[n+]1ccccc1 (stereo unspecified)	i	i	i	i	i
COc1ccccc1N1CCN(Cc2cc(=O)c(OCC(=O)NC3CCCC3)co2)CC1	i	108*	i	i	i
Cc1ccc2cc(CN(CCCN3CCOCC3)C(c3nnnn3Cc3ccco3)C(C)C)c(=O)[nH]c2c1C (stereo unspecified)	i	i	-9*	i	i
CCCc1cc(C(=O)Cc2ccc(F)cc2)c(O)cc1O	i	i	i	i	i
CCOc1cc(N2CCOCC2)c(OCC)cc1NS(=O)(=O)c1cc(NC(C)=O)ccc1OC	i	i	i	i	i
COc1ccc(CC(=O)Nc2cc(Cl)ccc2N2CCCC2)cc1	i	i	i	i	i
COc1ccc2c(c1)sc(N)[n+]2Cc1cc(C)cc2cccnc12	i	i	-5*	i	i
CN1C(=O)CSC1=NC12CC3CC(CC(C3)C1)C2	i	i	-6*	i	i
O=c1[nH][nH]c(-c2ccccc2)c1C=Nc1ccc(F)cc1F	i	79*	i	i	i
COC(=O)c1ccc(CN2C(=O)NC(Cc3c[nH]c4ccccc34)C2=O)cc1 (stereo unspecified)	i	i	i	i	i
COc1cccc(CN2CC(C(=O)N3CCN(c4ccc(Cl)cc4)CC3)CCC2=O)c1 (stereo unspecified)	i	i	i	i	i
SMILES	TRPC6 inhibitor	TRPC4 potent	TRPC4 inh	TRPC4 agonist	TRPC6 act
Cc1ccc(C)c(OCCn2ccnc2)c1	i	i	i	i	i
CSc1nsc(NC(=O)Cc2ccccc2)n1	i	i	-6*	i	i
CCc1ccccc1NC(=S)N(CCCN(C)C)Cc1cc2cc3c(cc2[nH]c1=O)OCO3	i	i	-8*	i	i
CCOC(=O)C1(Cc2cccc(OC)c2)CCN(CC2CC=CCC2)CC1 (stereo unspecified)	i	i	-5*	i	i
Cc1ccc(C)c(N2CCN(C(=O)CCS(=O)(=O)c3ccc4c(c3)oc(=O)n4C)CC2)c1	i	i	i	i	i
CNc1nc(N2CCc3ccccc32)ncc1F	i	47*	i	i	i
